Measured values from paper PMC5626417 (International Journal of Nanomedicine, 2017).
Ends that are not written are not given here.

How the values were obtained:
[1] = tested on: HeLa cells; settings: after 20 hours of incubation with 1 μM (0.854 μg/mL) PTX; cited from earlier work
[2] = In vivo plasma concentration and bio-distribution of PTX; parameters: species or system BALB/c mice; settings: mice, HPLC
Method in brief: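 Female BALB/c mice (4–6 weeks, 18–22 g) carried subcutaneous HeLa xenografts (5×10^6 cells) grown to ~50 mm3. Filtered formulations (100 μL) were dosed daily via tail vein for 2 weeks. Blood and organs (lung, liver, kidney, heart, spleen) were saline-washed, weighed and stored at −20°C. Plasma and homogenates were methanol-precipitated and spun at 12,000 rpm for 10 min; PTX was quantified by C18 HPLC at 227 nm.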

[3] = tested on: HeLa cells; experiment: Cytotoxicity of CPP; assay type: cell-based, Human; settings: MTT, 3 and 24 hours incubation, up to 1,000 μM
Method in brief: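 HeLa cells seeded at 5×10^3/well and grown 24 h. Exposed to peptide at 50–1,000 μM for 3 h, washed twice with PBS, then given fresh medium for 24 h. A parallel arm used 100 and 1,000 μM for 24 h. Viability by MTT (3 h, DMSO solubilisation, OD492), expressed as percent of untreated cells.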

[4] = tested on: L292 cells, HCT cells, A594 cells, Hep-G2 cells, and HSC cells; experiment: Cytotoxicity of Rq and Rq/PTX on other cell types; assay type: cell-based; settings: 24 hours incubation with 1,000 μM Rq; Figure S2
[5] = tested on: HeLa cells; experiment: Cellular uptake and distribution by fluorescence / confocal microscopy; assay type: cell-based, Human; settings: 10 and 100 μM, 30 minutes, 37°C, serum-free medium
Method in brief: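 HeLa cells (4×10^4) on coverslips, 24 h, then FITC-labelled peptide or FITC alone at 10 or 100 μM in serum-free medium, 37°C for 30 min. Washed twice in PBS with heparin to strip surface-bound peptide, fixed in 4% PFA. For widefield imaging, nuclei were DAPI-stained; for intracellular distribution, cells were imaged by confocal microscopy immediately after fixation.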

## CC(=O)O[C@H]1C(=O)[C@@]2(C)[C@H]([C@H](OC(=O)c3ccccc3)[C@]3(O)C[C@H](OC(=O)[C@H](O)[C@@H](NC(=O)c4ccccc4)c4ccccc4)C(C)=C1C3(C)C)[C@]1(OC(C)=O)CO[C@@H]1C[C@@H]2O [PTX, paclitaxel]
[1]
  intracellular PTX concentration: 0.206 mg/mL
[2]; after 2 weeks of daily tail vein treatment, tissue homogenate
  PTX level in tissues (organs): accumulated in liver, kidney, and heart
[2]; tail vein injection, 30 minutes versus 24 hours after injection
  drop in the PTX concentration in plasma: sharply decreased

## RRRRQWWQW [Rq]
[3]
  cell viability after incubation with Rq: Nearly all the cells were viable
[4]
  cell viability of other cell types after incubation with Rq: no significant decrease in the cell viability

## fluorescein isothiocyanate [FITC]
[5]
  green fluorescence in cells (fluorescence microscopy): no fluorescence was observed
